B1: Osa-1-4 twister ribozyme (parent)
chain: CCGCCUAACACUGCCAAUGCCGGUCCCAAGCCCGGAUAAAAGUGGAGGGGGCGG

Variants of: B1
Assay: self-cleavage, relative activity (ratio to wild type); higher = more cleavage; co-transcriptional
Procedure, shortened: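 A DNA template encoding a 54-nucleotide twister ribozyme from Oryza sativa was made so that each of the 48 positions downstream of the cleavage site carried 97 % wild-type base and 1 % of each other base. Transcription in vitro ran for 2 h at 37 °C, during which the ribozyme could cleave itself. Reverse transcription used a template-switching oligonucleotide, and the products were PCR-amplified and deep-sequenced. Each read was scored as cleaved or uncleaved by whether upstream sequence was present, and relative activity is the fraction cleaved normalised to wild type.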
Variant CCGCCUGACACUGCCAAUGCCGGUCCCAAGCCCGGAUAAAAGUGGAGGGGGCGG has a self-cleavage of 0.49. For CCGCCUGGCACUGCCAAUGCCGGUCCCAAGCCCGGAUAAAAGUGGAGGGGGCGG, the self-cleavage was 0.28. For CCGCCUGUCACUGCCAAUGCCGGUCCCAAGCCCGGAUAAAAGUGGAGGGGGCGG, the self-cleavage was 0.1. Variant CCGCCUGCCACUGCCAAUGCCGGUCCCAAGCCCGGAUAAAAGUGGAGGGGGCGG has a self-cleavage of 0.1. CCGCCUCACACUGCCAAUGCCUGUCCCAAGCCCGGAUAAAAGUGGAGGGGGCGG showed a self-cleavage of 0.04. CCGCCUCACACUGCCAAUGCCAGUCCCAAGCCCGGAUAAAAGUGGAGGGGGCGG gave a self-cleavage of 0.07. CCGCCUCACACUGCCAAUGCCCGUCCCAAGCCCGGAUAAAAGUGGAGGGGGCGG showed a self-cleavage of 0.02. CCGCCUGAGACUGCCAAUGCCGGUCCCAAGCCCGGAUAAAAGUGGAGGGGGCGG showed a self-cleavage of 0.29. Work on CCGCCUGAUACUGCCAAUGCCGGUCCCAAGCCCGGAUAAAAGUGGAGGGGGCGG yielded a self-cleavage of 0.19. For CCGCCUGAAACUGCCAAUGCCGGUCCCAAGCCCGGAUAAAAGUGGAGGGGGCGG, the self-cleavage was 0.11. CCGCCUGACACUGCCAAUGUCGGUCCCAAGCCCGGAUAAAAGUGGAGGGGGCGG showed a self-cleavage of 0.43. For CCGCCUGACACUGCCAAUGACGGUCCCAAGCCCGGAUAAAAGUGGAGGGGGCGG, the self-cleavage was 0.5. In the case of CCGCCUGACACUGCCAAUGGCGGUCCCAAGCCCGGAUAAAAGUGGAGGGGGCGG, the self-cleavage is reported as 0.11. Work on CCGCCUCACACUGCCAAUGCCGGUCCCAAGCCCGGAUAAAAGGGGAGGGGGCGG yielded a self-cleavage of 0.06. With CCGCCUCACACUGCCAAUGCCGGUCCCAAGCCCGGAUAAAAGAGGAGGGGGCGG the self-cleavage was 0.06. For CCGCCUCACACUGCCAAUGCCGGUCCCAAGCCCGGAUAAAAGCGGAGGGGGCGG, the self-cleavage was 0.04. Variant CCGCCUCACACUGCCAAUGCCGGUCCCAAGCCCGGAUAAAAGUGCAGGGGGCGG has a self-cleavage of 0.01. Variant CCGCCUCACACUGCCAAUGCCGGUCCCAAGCCCGGAUAAAAGUGUAGGGGGCGG has a self-cleavage of 0.02. CCGCCUCACACUGCCAAUGCCGGUCCCAAGCCCGGAUAAAAGUGAAGGGGGCGG gave a self-cleavage of 0.03. CCGCCUCACACUGCCAAUGCCGGUCCCAAGCCCGGAUAAAAGUAGAGGGGGCGG gave a self-cleavage of 0.05. In the case of CCGCCUCACACUGCCAAUGCCGGUCCCAAGCCCGGAUAAAAGUUGAGGGGGCGG, the self-cleavage is reported as 0.05. CCGCCUCACACUGCCAAUGCCGGUCCCAAGCCCGGAUAAAAGUCGAGGGGGCGG showed a self-cleavage of 0.05. For CCGCCUCACACUGCCAAUGCCGGUCCCAAGCCCAGAUAAAAGUGGAGGGGGCGG, the self-cleavage was 0.03. With CCGCCUCACACUGCCAAUGCCGGUCCCAAGCCCUGAUAAAAGUGGAGGGGGCGG the self-cleavage was 0.05. With CCGCCUCACACUGCCAAUGCCGGUCCCAAGCCCCGAUAAAAGUGGAGGGGGCGG the self-cleavage was 0.04. For CCGCCUGACACUGCCAAUGCCGGUCCCAAGCACGGAUAAAAGUGGAGGGGGCGG, the self-cleavage was 0.05. In the case of CCGCCUGACACUGCCAAUGCCGGUCCCAAGCUCGGAUAAAAGUGGAGGGGGCGG, the self-cleavage is reported as 0.08. Variant CCGCCUGACACUGCCAAUGCCGGUCCCAAGCGCGGAUAAAAGUGGAGGGGGCGG has a self-cleavage of 0.09. Work on CCGCCUGACAAUGCCAAUGCCGGUCCCAAGCCCGGAUAAAAGUGGAGGGGGCGG yielded a self-cleavage of 0.13. With CCGCCUGACAUUGCCAAUGCCGGUCCCAAGCCCGGAUAAAAGUGGAGGGGGCGG the self-cleavage was 0.15. In the case of CCGCCUGACAGUGCCAAUGCCGGUCCCAAGCCCGGAUAAAAGUGGAGGGGGCGG, the self-cleavage is reported as 0.1. Work on CCGCCUCACACUGCCAAUGCCGGUCCCAAGCCCGAAUAAAAGUGGAGGGGGCGG yielded a self-cleavage of 0.04. With CCGCCUCACACUGCCAAUGCCGGUCCCAAGCCCGUAUAAAAGUGGAGGGGGCGG the self-cleavage was 0.05. CCGCCUCACACUGCCAAUGCCGGUCCCAAGCCCGCAUAAAAGUGGAGGGGGCGG showed a self-cleavage of 0.04. For CCGCCUCACACUGCCAAUGCCGGUCCCAAGCCCGGAUAAAAGUGGAGGGUGCGG, the self-cleavage was 0.04. CCGCCUCACACUGCCAAUGCCGGUCCCAAGCCCGGAUAAAAGUGGAGGGCGCGG gave a self-cleavage of 0.04. Variant CCGCCUCACACUGCCAAUGCCGGUCCCAAGCCCGGAUAAAAGUGGAGGGAGCGG has a self-cleavage of 0.04. In the case of CCGCCUCACACUGCCAAUGCCGGUCCCAAGCCCGGAUAAAAGUGGAAGGGGCGG, the self-cleavage is reported as 0.04. With CCGCCUCACACUGCCAAUGCCGGUCCCAAGCCCGGAUAAAAGUGGAUGGGGCGG the self-cleavage was 0.03. For CCGCCUCACACUGCCAAUGCCGGUCCCAAGCCCGGAUAAAAGUGGACGGGGCGG, the self-cleavage was 0.02. CCGCCUCACACUGCCAAUGCCGGUCCCAAGCCCGGACAAAAGUGGAGGGGGCGG gave a self-cleavage of 0.06. CCGCCUCACACUGCCAAUGCCGGUCCCAAGCCCGGAAAAAAGUGGAGGGGGCGG showed a self-cleavage of 0.02. Variant CCGCCUCACACUGCCAAUGCCGGUCCCAAGCCCGGAGAAAAGUGGAGGGGGCGG has a self-cleavage of 0.07. CCGCCUCACACUGCCAAUGCCGGUCCCAAGCCCGGAUAAAAGUGGAGGAGGCGG showed a self-cleavage of 0.02. CCGCCUCACACUGCCAAUGCCGGUCCCAAGCCCGGAUAAAAGUGGAGGUGGCGG showed a self-cleavage of 0.02. CCGCCUCACACUGCCAAUGCCGGUCCCAAGCCCGGAUAAAAGUGGAGGCGGCGG showed a self-cleavage of 0.01. For CCGCCUCACACUGCCAAUGCCGGACCCAAGCCCGGAUAAAAGUGGAGGGGGCGG, the self-cleavage was 0.04. CCGCCUCACACUGCCAAUGCCGGGCCCAAGCCCGGAUAAAAGUGGAGGGGGCGG showed a self-cleavage of 0.01. With CCGCCUCACACUGCCAAUGCCGGCCCCAAGCCCGGAUAAAAGUGGAGGGGGCGG the self-cleavage was 0.03.
